Measurements reported in ChEMBL document CHEMBL1153752, “Hymenopsins A and B and a macrophorin analogue from a fungicolous Hymenopsis sp” (2010).
Activity calls are given as the source filed them. The calls are words filed in the database; no cut-off is given here.

Assays:
Fusarium verticillioides [1] = assay: Antifungal activity against Fusarium verticillioides NRRL 25457 at 200 ug/disk by disk diffusion method; format: functional
Staphylococcus aureus [2] = assay: Antibacterial activity against Staphylococcus aureus ATCC 25923 at 200 ug/disk by disk diffusion method; format: functional; conditions: for zone of inhibition at 200 µg/disc: read-out: IZ
Procedure, shortened: (§1)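 Standard paper-disk diffusion assay. Test material was loaded at 200 μg/disk, and gentamicin sulfate was run as the standard at 50 μg/disk. The C. albicans assay used the same 200 μg/disk level. The read-out was the diameter of the zone of inhibition in mm.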

Candida albicans [3] = assay: Antifungal activity against Candida albicans ATCC 14053 at 200 ug/disk by disk diffusion method; format: functional, organism-based; procedure, shortened: as §1
Aspergillus flavus [4] = assay: Antifungal activity against Aspergillus flavus NRRL 6541 at 200 ug/disk by disk diffusion method; format: functional
Bacillus subtilis [5] = assay: Antibacterial activity against Bacillus subtilis ATCC 6051 at 200 ug/disk by disk diffusion method; format: functional; conditions: for zone of inhibition at 200 µg/disc: read-out: IZ; procedure, shortened: as §1
Candida albicans [6] = assay: Antifungal activity against Candida albicans ATCC 14053 at 25 ug/disk by disk diffusion method; format: functional, organism-based
Aspergillus flavus [7] = assay: Antifungal activity against Aspergillus flavus NRRL 6541 at 25 ug/disk by disk diffusion method; format: functional, organism-based
Fusarium verticillioides [8] = assay: Antifungal activity against Fusarium verticillioides NRRL 25457 at 25 ug/disk by disk diffusion method; format: functional, organism-based
Staphylococcus aureus [9] = assay: Antibacterial activity against Staphylococcus aureus ATCC 25923 at 50 ug/disk by disk diffusion method; format: functional, organism-based; procedure, shortened: as §1
Bacillus subtilis [10] = assay: Antibacterial activity against Bacillus subtilis ATCC 6051 at 50 ug/disk by disk diffusion method; format: functional, organism-based; procedure, shortened: as §1

| Compound | inhibition zone (IZ) (Fusarium verticillioides [1]) | inhibition zone (IZ) (Candida albicans [3]) | inhibition zone (IZ) (Aspergillus flavus [4]) | zone of inhibition at 200 µg/disc (Staphylococcus aureus [2]) | zone of inhibition at 200 µg/disc (Bacillus subtilis [5]) | other results |
| --- | --- | --- | --- | --- | --- | --- |
| C[C@@]1(CO)CCC[C@]2(C)[C@H]3C[C@@]45O[C@@H]4[C@H](O)[C@]4(CO)O[C@@H]4[C@]5(O)CC3=CC[C@@H]12 | inactive | inactive | inactive |  |  | inhibition zone (IZ) (Staphylococcus aureus [2]): inactive; inhibition zone (IZ) (Bacillus subtilis [5]): inactive |
| NYSTATIN |  |  |  |  |  | inhibition zone (IZ) (Candida albicans [6]): Active; inhibition zone (IZ) (Aspergillus flavus [7]): Active; inhibition zone (IZ) (Fusarium verticillioides [8]): Active |
| C[C@@]1(CO)CCC[C@]2(C)[C@H]3C[C@@]45O[C@@H]4C(=O)[C@]4(CO)O[C@@H]4[C@]5(O)CC3=CC[C@@H]12 [HYMENOPSIN B] | inactive | inactive | inactive | 21 mm | 21 mm |  |
| C=C1CC[C@H]2[C@](C)(CO)CCC[C@]2(C)[C@H]1C[C@@]12O[C@@H]1C(=O)[C@]1(CO)O[C@@H]1C2=O |  | inactive |  | 32 mm | 32 mm | zone of inhibition at 200 µg/disc (Fusarium verticillioides [1]; read-out: IZ): 20 mm; zone of inhibition at 200 µg/disc (Aspergillus flavus [4]; read-out: IZ): 20 mm |
| GENTAMICIN SULFATE |  | inactive |  |  |  | inhibition zone (IZ) (Staphylococcus aureus [9]): 25 mm; inhibition zone (IZ) (Bacillus subtilis [10]): 25 mm |
